Test results taken from ChEMBL document CHEMBL1255395, “Laninamivir prodrug CS-8958, a long-acting neuraminidase inhibitor, shows superior anti-influenza virus activity after a single administration” (Antimicrob Agents Chemother, 2010).
The source made the active and inactive calls. No cut-off for these calls is given here.

Experiments:
Influenza A virus [1] = assay: Antimicrobial activity against Influenza A virus (A/Puerto Rico/8/34(H1N1)) infected in BALB/c mouse assessed as increase in mouse survival at 0.095 mg/kg, itn administered for 7 days before infection; type: functional, organism-based; set-up: dose 0.095 mg/kg; settings: A/Puerto Rico/8/1934(H1N1)
Influenza A virus [2] = assay: Antimicrobial activity against Influenza A virus (A/Puerto Rico/8/34(H1N1)) infected in BALB/c mouse assessed as increase in mouse survival at 0.18 mg/kg, itn administered for 7 days before infection; type: functional, organism-based; set-up: dose 0.18 mg/kg; settings: A/Puerto Rico/8/1934(H1N1)
Influenza A virus [3] = assay: Antimicrobial activity against Influenza A virus (A/Puerto Rico/8/34(H1N1)) infected in BALB/c mouse assessed as increase in mouse survival at 0.37 mg/kg, itn administered for 7 days before infection; type: functional, organism-based; set-up: dose 0.37 mg/kg; settings: A/Puerto Rico/8/1934(H1N1)
Outline: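 Single intranasal dose in saline (50 μl) given to anesthetized female BALB/c mice 7 days before intranasal infection with A/PR/8/34 at 500 PFU, n = 12. Survival was checked daily to day 20. Groups were compared with saline controls by Kaplan-Meier and log-rank test, with Bonferroni adjustment where needed.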

Influenza A virus [4] = assay: Antimicrobial activity against Influenza A virus (A/Puerto Rico/8/34(H1N1)) infected in BALB/c mouse assessed as increase in mouse survival at 0.71 mg/kg, itn administered for 7 days before infection; type: functional, organism-based; set-up: dose 0.71 mg/kg; settings: A/Puerto Rico/8/1934(H1N1)
Influenza A virus [5] = assay: Antimicrobial activity against Influenza A virus (A/Puerto Rico/8/34(H1N1)) infected in BALB/c mouse assessed as increase in mouse survival at 0.085 mg/kg, itn administered for 7 days before infection; type: functional, organism-based; set-up: dose 0.085 mg/kg; settings: A/Puerto Rico/8/1934(H1N1)
Influenza A virus [6] = assay: Antimicrobial activity against Influenza A virus (A/Puerto Rico/8/34(H1N1)) infected in BALB/c mouse assessed as increase in mouse survival at 0.25 mg/kg, itn administered for 7 days before infection; type: functional, organism-based; set-up: dose 0.25 mg/kg; settings: A/Puerto Rico/8/1934(H1N1)
Influenza A virus [7] = assay: Antimicrobial activity against Influenza A virus (A/Puerto Rico/8/34(H1N1)) infected in BALB/c mouse assessed as increase in mouse survival at 0.76 mg/kg, itn administered for 7 days before infection; type: functional, organism-based; set-up: dose 0.76 mg/kg; settings: A/Puerto Rico/8/1934(H1N1)
Influenza B virus [8] = assay: Antimicrobial activity against Influenza B virus (B/Hong Kong/05/1972)infected in BALB/c mouse assessed as increase in mouse survival at 0.076 mg/kg, itn administered for 7 days before infection; type: functional, organism-based; set-up: dose 0.076 mg/kg
Influenza B virus [9] = assay: Antimicrobial activity against Influenza B virus (B/Hong Kong/05/1972) infected in BALB/c mouse assessed as increase in mouse survival at 0.23 mg/kg, itn administered for 7 days before infection; type: functional, organism-based; set-up: dose 0.23 mg/kg
Influenza B virus [10] = assay: Antimicrobial activity against Influenza B virus (B/Hong Kong/05/1972) infected in BALB/c mouse assessed as increase in mouse survival at 0.71 mg/kg, itn administered for 7 days before infection; type: functional, organism-based; set-up: dose 0.71 mg/kg
Influenza A virus [11] = assay: Antimicrobial activity against Influenza A virus (A/Puerto Rico/8/34(H1N1)) infected in BALB/c mouse assessed as increase in mouse survival at 0.017 mg/kg, itn administered 11 hrs post infection for 5 days […] infection; type: functional, organism-based; set-up: dose 0.017 mg/kg; settings: A/Puerto Rico/8/1934(H1N1)
Outline: (§1)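 Female BALB/c mice (5–6 weeks) infected intranasally with A/PR/8/34 at 100 PFU, n = 10 per group. Each mouse got one intranasal dose at 11 hpi plus oral doses twice daily from 11 hpi to 120 hpi. Drug went by one route and saline by the other, all in saline vehicle. Survival was followed daily to day 20 and analysed by Kaplan-Meier with a log-rank test against the saline group.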

Influenza A virus [12] = assay: Antimicrobial activity against Influenza A virus (A/Puerto Rico/8/34(H1N1)) infected in BALB/c mouse assessed as reduction in viral titer in lung at 0.027 mg/kg, itn after 11 hrs post infection; type: functional, organism-based; set-up: dose 0.027 mg/kg; settings: A/Puerto Rico/8/1934(H1N1), TDE = time-dependent effect
Outline: (§2)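 BALB/c mice infected intranasally with A/PR/8/34 at 30 PFU. Oral drug was given twice daily from 11 hpi with intranasal saline at 11 hpi, or a single intranasal dose at 11 hpi with oral saline on the same schedule. Lungs (n = 3) were harvested at 35, 59 and 83 hpi. Titers were measured by MDCK plaque assay, log10 PFU/lungs.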

Influenza B virus [13] = assay: Antimicrobial activity against Influenza B virus (B/Malaysia/2506/2004) infected itn dosed Mustela putorius furo assessed as nasal viral titer treated after 4 hrs post infection measured after 1 day; type: functional, organism-based
Outline: (§3)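 Ferrets (600–800 g), seronegative by hemagglutination inhibition, anaesthetized with ketamine/xylazine and infected with B/Malaysia/2506/2004, 1,000 PFU/100 μl. From 4 hpi they received either a single intranasal dose (saline, 0.05 or 0.5 μmol/kg) or 25 mg/kg oral twice daily. Nasal wash titers measured by MDCK plaque assay on days 1, 2 and 3, log10 PFU/ml (n = 5). Undetectable samples entered at the lower limit of detection.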

Influenza B virus [14] = assay: Antimicrobial activity against Influenza B virus (B/Malaysia/2506/2004) infected itn dosed Mustela putorius furo assessed as nasal viral titer treated after 4 hrs post infection measured after 2 days; type: functional, organism-based; outline: as §3
Influenza B virus [15] = assay: Antimicrobial activity against Influenza B virus (B/Malaysia/2506/2004) infected itn dosed Mustela putorius furo assessed as nasal viral titer treated after 4 hrs post infection measured after 3 days; type: functional, organism-based; outline: as §3
Influenza A virus [16] = assay: Antimicrobial activity against Influenza A virus (A/Puerto Rico/8/34(H1N1)) infected in BALB/c mouse assessed as reduction in viral titer in lung at 0.24 mg/kg, itn administered 11 hrs post infection measured after 35 hrs post infection; type: functional, organism-based; set-up: dose 0.24 mg/kg; settings: A/Puerto Rico/8/1934(H1N1)
Outline: (§4)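 BALB/c mice infected intranasally with A/PR/8/34 at 30 PFU. Intranasal dosing at 0.5 μmol/kg began at 11 hpi, either repeated twice daily or given once followed by twice-daily saline. Lungs (n = 3) were taken at 35, 59 and 83 hpi and homogenized. Titers were measured by MDCK plaque assay as log10 PFU/lungs. Two-way ANOVA and Dunnett test were applied.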

Influenza A virus [17] = assay: Antimicrobial activity against Influenza A virus (A/Puerto Rico/8/34(H1N1)) infected in BALB/c mouse assessed as reduction in viral titer in lung at 0.24 mg/kg, itn administered 11 hrs post infection measured after 59 hrs post infection; type: functional, organism-based; set-up: dose 0.24 mg/kg; settings: A/Puerto Rico/8/1934(H1N1); outline: as §4
Influenza A virus [18] = assay: Antimicrobial activity against Influenza A virus (A/Puerto Rico/8/34(H1N1)) infected in BALB/c mouse assessed as reduction in viral titer in lung at 0.24 mg/kg, itn administered 11 hrs post infection measured after 83 hrs post infection; type: functional, organism-based; set-up: dose 0.24 mg/kg; settings: A/Puerto Rico/8/1934(H1N1); outline: as §4
Influenza A virus [19] = assay: Antimicrobial activity against oseltamivir-sensitive influenza A virus (A/Yokohama/67/2006 (H1N1)) clone 1 infected in BALB/c mouse assessed as reduction in viral titer in lung at 0.080 mg/kg, itn administered 13 hrs post infection measured after 37 hrs post infection; type: functional, organism-based; set-up: dose 0.08 mg/kg
Outline: (§5)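 Female BALB/c mice infected intranasally with A/Yokohama/67/2006 clone 1. From 13 hpi they received either a single intranasal dose (0.057 or 0.17 μmol/kg) or 1.0 or 10 mg/kg oral twice daily. Lung titers measured at 37, 61 and 85 hpi by MDCK plaque assay, log10 PFU/lungs (n = 3). Detection limit 2.4.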

Influenza A virus [20] = assay: Antimicrobial activity against oseltamivir-sensitive influenza A virus (A/Yokohama/67/2006 (H1N1)) clone 1 infected in BALB/c mouse assessed as reduction in viral titer in lung at 0.080 mg/kg, itn administered 13 hrs post infection measured after 61 hrs post infection; type: functional, organism-based; set-up: dose 0.08 mg/kg; outline: as §5
Influenza A virus [21] = assay: Antimicrobial activity against oseltamivir-sensitive influenza A virus (A/Yokohama/67/2006 (H1N1)) clone 1 infected in BALB/c mouse assessed as reduction in viral titer in lung at 0.080 mg/kg, itn administered post 13 hrs infection measured after 85 hrs post infection; type: functional, organism-based; set-up: dose 0.08 mg/kg; outline: as §5
Influenza A virus [22] = assay: Antimicrobial activity against Influenza A virus (A/Puerto Rico/8/34(H1N1)) infected in BALB/c mouse assessed as reduction in viral titer in lung at 0.080 mg/kg, itn after 11 hrs post infection; type: functional, organism-based; set-up: dose 0.08 mg/kg; settings: A/Puerto Rico/8/1934(H1N1), TDE = time-dependent effect; outline: as §2
Influenza A virus [23] = assay: Antimicrobial activity against Influenza A virus (A/Puerto Rico/8/34(H1N1)) infected in BALB/c mouse assessed as increase in mouse survival at 0.17 mg/kg, itn for 7 days post infection; type: functional, organism-based; set-up: dose 0.17 mg/kg; settings: A/Puerto Rico/8/1934(H1N1)
Influenza A virus [24] = assay: Antimicrobial activity against Influenza A virus (A/Puerto Rico/8/34(H1N1)) infected in BALB/c mouse assessed as increase in mouse survival at 0.17 mg/kg, itn for 4 days post infection; type: functional, organism-based; set-up: dose 0.17 mg/kg; settings: A/Puerto Rico/8/1934(H1N1)
Influenza A virus [25] = assay: Antimicrobial activity against Influenza A virus (A/Puerto Rico/8/34(H1N1)) infected in BALB/c mouse assessed as increase in mouse survival at 0.17 mg/kg, itn for 1 day post infection; type: functional, organism-based; set-up: dose 0.17 mg/kg; settings: A/Puerto Rico/8/1934(H1N1)
Influenza A virus [26] = assay: Antimicrobial activity against Influenza A virus (A/Puerto Rico/8/34(H1N1)) infected in BALB/c mouse assessed as increase in mouse survival at 0.17 mg/kg, itn for 12 hrs post infection; type: functional, organism-based; set-up: dose 0.17 mg/kg; settings: A/Puerto Rico/8/1934(H1N1)
Influenza A virus [27] = assay: Antimicrobial activity against Influenza A virus (A/Puerto Rico/8/34(H1N1)) infected in BALB/c mouse assessed as increase in mouse survival at 0.017 mg/kg, itn administered 11 hrs post infection for 5 days […] infection measured on day 20; type: functional, A/Puerto Rico/8/1934(H1N1); outline: as §1
Influenza B virus [28] = assay: Antimicrobial activity against Influenza B virus (B/Hong Kong/05/1972) infected in BALB/c mouse assessed as increase in mouse survival at 0.23 mg/kg, itn administered for 7 days before infection measured at day 20; type: functional

In the case of `CCCCCCCC(=O)OC[C@@H](O)[C@@H](OC)[C@@H]1OC(C(=O)O)=C[C@H](NC(=N)N)[C@H]1NC(C)=O` [LANINAMIVIR OCTANOATE], the Activity (Influenza A virus [1]) was “Active”, the Activity (Influenza A virus [2]) was “Active” and the Activity (Influenza A virus [3]) was “Active”. For the same compound, the Activity (Influenza A virus [4]) was “Active”, the Activity (Influenza A virus [5]) was “Active” and the Activity (Influenza A virus [6]) was “Active”. The Activity (Influenza A virus [7]) was “Active”, the Activity (Influenza B virus [8]) was “Active” and the Activity (Influenza B virus [9]) was “Active”. For the same compound, the Activity (Influenza B virus [10]) was “Active”, the Activity (Influenza A virus [11]) was “Active” and the Activity (Influenza A virus [12]) was “tde”. For the same compound, the Activity (Influenza B virus [13]) was “Dose-dependent effect”, the Activity (Influenza B virus [14]) was “Dose-dependent effect” and the Activity (Influenza B virus [15]) was “Dose-dependent effect”. The Activity (Influenza A virus [16]) was “Active”, the Activity (Influenza A virus [17]) was “Active” and the Activity (Influenza A virus [18]) was “Active”. The Activity (Influenza A virus [19]) was “Active”, the Activity (Influenza A virus [20]) was “Active” and the Activity (Influenza A virus [21]) was “Active”. For the same compound, the Activity (Influenza A virus [22]) was “tde”, the Activity (Influenza A virus [23]) was “Active” and the Activity (Influenza A virus [24]) was “Active”. For the same compound, the Activity (Influenza A virus [25]) was “Active”, the Activity (Influenza A virus [26]) was “Active” and the Activity (Influenza A virus [27]) was 30%. It also gave an Activity (Influenza B virus [28]) of 82%.
